Assay outcomes: PubChem, several laboratories
Compounds with a hit are over-represented: about 4% of the library has one in this group of screens.
RAM inhibit – inhibitors of the yeast RAM network; AID 868; S. cerevisiae dse1pr::URA3 reporter, 5-FOA growth OD615, 2 d; analog-sensitive cbk1-as2 kinase mutant strain; inhibition, % at 50 µM; 190,000 compounds, 1.8% hits;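 active = inhibition above a set limit, 3 SD over mean compound inhibition, cut at about 8.4% in these data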;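 note: 0% = DMSO-only wells with no growth and 100% = 10 µM 1-NA-PP1 full growth; inhibition rescues growth on 5-FOA so higher OD means more RAM inhibition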
Measles CPE – protection of cells from measles virus; Measles virus-infected cells, CPE protection, absorbance; protection (pct of control), % at 4 µM; 140,000 compounds, 1.5% hits; in the data active = protection mostly above about 24%, no sharp cut-off; inactive = mostly below about 26%
BB579 growth dn – reduces growth of yeast BB579 in restrictive medium; inhibition, % at 10 µM; S. cerevisiae BB579 growth, OD615, 48 h; 140,000 compounds, 0.51% hits;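 active = inhibition above a set limit, 3 SD over the mean compound inhibition, cut at about 44% in these data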
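System: Saccharomyces cerevisiae DeaD strain BB579, replicative lifespan model yeast. Buffer or medium: restrictive glucose-based CSMM-D medium. Doses: one dose, 10 µM compound with 0.25% DMSO. Timing: 4 h preincubation and 48 h exposure at 30 °C. Detection: turbidity as optical density at 615 nm. Benchmarks: amphotericin B 10 µg/mL, positive.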
Yeast lifespan up – extends the lifespan of yeast. inhibition of the nicotinamide effect, % at 10 µM. AID 775. S. cerevisiae growth with nicotinamide, OD615; deaD strain in restrictive glucose medium. 130,000 compounds, 0.68% hits;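 active = inhibition above a set limit, placed 3 SD over the median of all compounds, cut at about 26% in these data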;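 note: 0% = nicotinamide-treated wells and 100% = cells grown without nicotinamide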
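Test system – modified budding yeast, DeaD strain · Compound – single dose 10 µM compound, 0.25% DMSO · Times – culture preincubation 4 h, compound exposure 48 h, both 30 °C · Detection – optical density (absorbance) at 615 nm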
INS promoter inh – TRM-6 insulin promoter activity inhibition | TRM-6 cells, insulin promoter-eGFP reporter, imaging; reporter expression induced with tamoxifen | inhibition, % at 2 µM | 130,000 compounds, 0.9% hits;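 active = inhibition above the mean plus 3 SD, with well images judged a real hit on visual review, cut at about 60% in these data, passing the limit was not always enough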
Mdm2 ligase inh – Mdm2 E3 ligase (human) inhibition; Q00987; cell-based MDM2 ubiquitination luciferase reporter, 2 h; 0 = plate control, 100 = twice control, blank-subtracted; signal enhancement, % at 5 µM; 210,000 compounds, 0.11% hits;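 active = signal enhancement of 30% or more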;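 note: luminescence tracks abundance of the self-degrading MDM2-luciferase fusion protein; higher signal means inhibition of MDM2 E3 ligase activity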
Target sequence (Q00987 whole entry, looked up, the tested form may be a part): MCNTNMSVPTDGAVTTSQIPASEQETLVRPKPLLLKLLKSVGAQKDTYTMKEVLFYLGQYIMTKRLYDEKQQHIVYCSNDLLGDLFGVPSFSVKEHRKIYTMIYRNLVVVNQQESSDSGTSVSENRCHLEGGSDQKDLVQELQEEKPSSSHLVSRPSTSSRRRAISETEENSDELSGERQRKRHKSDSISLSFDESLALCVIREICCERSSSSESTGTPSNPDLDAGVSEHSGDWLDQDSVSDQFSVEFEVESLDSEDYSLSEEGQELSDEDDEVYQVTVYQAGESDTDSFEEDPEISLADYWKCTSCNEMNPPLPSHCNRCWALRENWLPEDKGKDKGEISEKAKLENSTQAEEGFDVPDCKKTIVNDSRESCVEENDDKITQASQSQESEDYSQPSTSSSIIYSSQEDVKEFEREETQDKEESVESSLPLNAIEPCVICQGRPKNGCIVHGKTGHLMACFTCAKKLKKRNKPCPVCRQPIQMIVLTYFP
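Test system: mammalian cells stably expressing self-ubiquitinating, self-degrading MDM2 E3–luciferase fusion; Amount: 2000 cells in each well; Medium: DMEM; Schedule: 4 h settle plus 2 h compound, 37 °C; Technique: SteadyLite luciferase luminescence after 15 min room-temperature reagent incubation; Benchmarks: plate control and blank wells.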
* = called active by the depositor; x = no result given.

SMILES | RAM inhibit | Measles CPE | BB579 growth dn | Yeast lifespan up | INS promoter inh | Mdm2 ligase inh
COc1cc(/C=C2\SC(=S)N(CCC(=O)Nc3ccccc3)C2=O)cc(OC)c1OC | 5 | x | x | x | x | -3
O=C(N/N=C\C=C\c1ccc2c(c1)OCO2)c1ccc(F)cc1 | 3 | x | x | x | 33 | -18
CN(C(=O)CSc1cc(C(=O)c2nccn2C)c2ccccc2n1)c1ccccc1 | x | x | x | x | x | -13
CCSc1nnc(NC(=O)c2cc(OC)c(OC)c(OC)c2)s1 | 1 | x | x | x | 44 | -10
CCOC(=O)c1ccc(CNCc2ccc(Br)cc2)cc1 | 2 | 11 | -4 | 6 | 0 | -3
O=C(Nc1ccccc1C(=O)N1CCCC1)c1ccccc1 | 1 | 14 | -31 | x | -54 | x
CCOc1ccc(S(=O)(=O)N(C)c2ccc(OCC(=O)NCc3ccc(C(=O)OC)cc3)cc2)cc1 | 7 | x | x | x | x | -14
Cc1ccc(-n2c(C)cc(C=C3C(=O)CC(C)(C)CC3=O)c2C)cc1 | 3 | 19 | -7 | 5 | -6 | 57*
CCCn1nnc(NC(=O)C(C)Oc2ccc(Cl)cc2Cl)n1 (stereo not given) | 1 | 47* | -5 | -19 | -59 | -12
N#Cc1c(SCC(=O)O)nc(N2CCCCC2)c2c1CCCC2 | 2 | 5 | -36 | 3 | 21 | -22
COc1ccccc1OC(=O)c1ccc(S(=O)(=O)N(C)C)cc1 | -1 | 44* | -52 | -3 | -33 | 16
Cc1cccc(CSC(Nc2ccc(F)cc2)=C(C#N)C#N)c1 | 7 | 5 | -72 | 2 | -44 | 4
COc1ccc(C2CC(O)(C(C)(C)O)NO2)cc1 (stereo not given) | 3 | 7 | -28 | -11 | -20 | -8
CCc1cc(=O)oc2cc3occ(-c4ccc(OC)c(F)c4)c3cc12 | 3 | 16 | -20 | -8 | -104 | 0
CCOC(=O)N1CCC(NC(=O)C(Cc2ccccc2)NC(=O)C2CCCCC2)CC1 (stereo not given) | 1 | 31 | -37 | 6 | -23 | -13
COc1ccc(C)cc1S(=O)(=O)N1CCC(C(=O)NCCc2ccccc2)CC1 | 0 | 5 | 8 | 28* | 24 | 3
O/N=C1/C2C3CC4C5C3C1C5C1(OCCO1)C42 (stereo not given) | 2 | 51* | 17 | -6 | 29 | -20
CC1(C2(O)CC(c3ccccc3)ON2)CCCCC1 (stereo not given) | 3 | 29* | -18 | 0 | 48 | -16
CN(c1ccccc1)C1CCCCC1NS(=O)(=O)c1ccc(Cl)cc1 (stereo not given) | 1 | 37 | 11 | 36* | 27 | x
O=C(COC(=O)c1ccccc1C(=O)c1ccc(Cl)c([N+](=O)[O-])c1)NC1CCCCCC1 | 1 | 30 | -12 | -11 | 29 | 33*
COc1cc(C(=O)Nc2nnc(-c3sccc3C)s2)cc(OC)c1OC | 0 | 16 | -32 | -6 | -7 | 5
CCC(=O)N(CCC(c1ccccc1)c1ccco1)Cc1cccs1 (stereo not given) | 1 | 35 | -47 | 4 | 0 | -8
CC(C)(C)OC(=O)N1CCC[C@H]1C(=O)N/N=C/c1cccc2nccnc12 | x | x | x | x | x | -20
COc1cccc(C(=O)NC2=NCCS2)c1 | 1 | 5 | 19 | -9 | 75* | -53
CCOc1cccc(C(=O)Nc2ccccc2N2CCN(C(=O)C(C)C)CC2)c1 | 2 | 5 | -49 | -7 | -27 | -1
SMILES | RAM inhibit | Measles CPE | BB579 growth dn | Yeast lifespan up | INS promoter inh | Mdm2 ligase inh
CCS(=O)(=O)n1nc(-c2ccccc2)nc1SC | 2 | 3 | -7 | -8 | 36 | -14
COc1cccc(C(=O)NNC(=S)NC2CCCCC2)c1 | 1 | 25* | -10 | -3 | -31 | -5
NC(=O)c1cccnc1Nc1cccc(F)c1 | -1 | 5 | -4 | -5 | 87* | 0
COc1ccc(CN(C2CCCC2)S(=O)(=O)c2ccc(-n3cnnn3)cc2)cc1 | 8 | 6 | -39 | -22 | 83* | -1
COc1ccc(C(=O)Nn2c(SCc3ccc([N+](=O)[O-])cc3)nc3ccccc3c2=O)cc1 | 4 | 12 | -25 | -2 | -26 | -28
CCOC(=O)c1c(C2CC2)csc1NC(=O)COC(=O)CCS(=O)(=O)c1ccc(C)cc1 | 9.2* | 4 | -8 | 2 | -27 | -10
COc1ccc(C2=NN(C(=O)CSc3ncccn3)C(c3ccc(OC)cc3)C2)cc1 (stereo not given) | 4 | 63* | -41 | 4 | x | -13
CCOc1ccc(OCc2ccc(C(=O)NCC3CCCO3)o2)cc1 (stereo not given) | 1 | 3 | -14 | -22 | -3 | 9
S=C(NCCc1ccccc1)Nc1cccc2cnccc12 | 1 | x | x | x | 73* | -27
Cc1ccc([N+](=O)[O-])cc1NC(=O)c1ccccc1 | 1 | x | x | x | x | -5
Cc1ccsc1C(C(=O)NC(C)(C)C)N(C(=O)c1csnn1)c1ccccc1 (stereo not given) | 10* | x | x | x | -67 | -10
Cc1nn(-c2ccccc2)c(Cl)c1/C=N/Nc1nc2ccccc2n1C | -1 | 4 | -32 | -5 | 78* | -5
CC1CC(OC(=O)CN2CCCCC2)CC(C)(C)C1 (stereo not given) | x | x | x | x | x | -11
COc1cc(NC(=O)CSc2ncnc3scc(-c4ccccc4)c23)c(C(=O)O)cc1OC | 7 | x | x | x | -33 | -11
CSc1nnc(-c2sccc2-n2cccc2)o1 | 1 | x | x | x | -20 | -6
COC(=O)c1sc(=S)n(-c2ccccc2OC)c1N | 1 | 44* | -42 | -18 | -11 | -15
O=C(N/N=C/c1cccc(F)c1)c1c(O)c2ccccc2[nH]c1=O | 1 | 7 | -34 | 52* | x | -11
CCOc1ccc(CCNC(=O)c2cc3sccc3n2CC)cc1OCC | 9.0* | 12 | -25 | 2 | -14 | -12
CC(C)Oc1ccc(C(=O)NC(=S)N2CCOCC2)cc1 | -1 | 6 | -9 | 4 | 0 | 53*
CCOc1ccc(N=Cc2c(O)c3ccccc3oc2=O)cc1 | 2 | 19 | -39 | 88* | 0 | -18
Cc1ccc(NCC(O)C(O)C(O)CO)cc1C (stereo not given) | 0 | 1 | -24 | -9 | -427 | 4
CCOc1ccc(S(=O)(=O)n2cc(-c3ccccc3)c(N)n2)cc1 | 4 | 10 | -16 | 6 | 38 | 15
O=C(Nc1ccccc1)C1=C[C@H](c2ccc(Br)cc2)C[C@H](OCc2ccc(CO)cc2)O1 | 8 | x | x | x | x | x
CNC(=O)c1ccsc1NC(=O)c1ccc2c(c1)CCCC2 | 2 | 9 | -21 | -7 | 76* | x
COc1cccc(/C=C/C(=O)c2c(O)cc(C)oc2=O)c1O | 1 | 17 | -12 | 47* | -26 | 12
CC1=NN(Cc2ccccc2)C(=O)C1C(c1ccc(Cl)cc1)C(C#N)C#N (stereo not given) | 3 | 9 | -27 | 41* | x | 3
Cc1ccc(N2CCN(C(=O)N3CCOCC3)CC2)c(C)c1 | 1 | x | x | x | 21 | -17
